Assay [1] concerns Enterococcus faecalis. Briefly: Antibacterial activity against Enterococcus faecalis ATCC 29212 after 20 hrs by broth microdilution method. As to conditions: ATCC 29212, 20 h. Format: functional. The essentials:
(§1)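 NCCLS broth microdilution in cation-adjusted Mueller–Hinton broth. Serial 2-fold compound dilutions were inoculated with 5 × 10⁴ CFU per 0.1 mL and incubated at 35 °C for 20 h before scoring the MIC.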
On the technique in general: In broth dilution the organism is exposed to a series of concentrations in liquid medium.

The subject of another assay is HepG2. Description: Cytotoxicity against human HepG2 cells after 48 hrs by WST-8 assay. Format: cell-based. As to conditions: HepG2, 48 h. Put shortly:
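HepG2 cells in DMEM with 10% FBS were seeded at 1 × 10⁴ cells/well and treated 24 h later with varying concentrations for 48 h. WST-8 reagent was then added for 1.5 h at 37 °C, and absorbance read at 450 nm. Percentage growth inhibition was calculated against untreated cells, and IC50 was derived. Tunicamycin served as positive control.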

In assay [2] the test system is Staphylococcus aureus. Description: Antibacterial activity against methicillin-sensitive […] Staphylococcus aureus ATCC 29213 after 20 hrs by broth microdilution method. In kind it is functional. As to conditions: ATCC 29213, 20 h. The essentials:
as §1

Assay [3] has as its system Enterococcus faecalis. Description: Antibacterial activity against vancomycin-resistant Enterococcus faecalis SR7914 after 20 hrs by broth microdilution method. In kind it is functional. To be noted: SR7914, 20 h. Put shortly: as §1
The subject of assay [4] is Staphylococcus aureus. Description: Antibacterial activity against methicillin-resistant Staphylococcus aureus isolate SR3637 after 20 hrs by broth microdilution method. Format: functional. To be noted: isolate SR3637, 20 h. The essentials: as §1
Assay [5] concerns Enterococcus faecium. Description: Antibacterial activity against Enterococcus faecium ATCC 19434 after 20 hrs by broth microdilution method. In kind it is functional. As to conditions: ATCC 19434, 20 h. The essentials:
as §1

Assay [6] has as its system Enterococcus faecium. Briefly: Antibacterial activity against vancomycin-resistant Enterococcus faecium SR7917 after 20 hrs by broth microdilution method. To be noted: SR7917, 20 h. In kind it is functional. The essentials:
as §1

Assay [7] concerns the target T1, Undecaprenyl-phosphate alpha-N-acetylglucosaminyl 1-phosphate transferase (Thermotoga maritima (strain ATCC 43589 / MSB8 / DSM 3109 / JCM 10099), UniProt Q9X1N5).
T1 sequence (Q9X1N5 whole entry): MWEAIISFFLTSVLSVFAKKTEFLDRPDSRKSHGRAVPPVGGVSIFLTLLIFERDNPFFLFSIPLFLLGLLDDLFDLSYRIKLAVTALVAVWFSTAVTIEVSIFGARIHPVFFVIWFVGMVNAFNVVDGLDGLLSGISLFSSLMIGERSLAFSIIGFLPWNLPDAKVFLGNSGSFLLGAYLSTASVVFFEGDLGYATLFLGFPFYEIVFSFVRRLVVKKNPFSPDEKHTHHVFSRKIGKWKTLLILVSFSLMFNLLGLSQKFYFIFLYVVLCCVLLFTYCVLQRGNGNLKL
Briefly: Inhibition of Thermotoga maritima WecA using radiolabeled UDP-[14C]GlcNAc as substrate after 30 mins. The essentials: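 Purified Thermotoga maritima WecA was assayed at pH 8 (100 mM Tris-HCl, 10 mM MgCl₂, 1.1 mM C₅₅-P, 0.16 mM UDP-[¹⁴C]GlcNAc, 92.7 mM Triton X-100), final concentrations. The reaction was started by enzyme, run 30 min at 65 °C and stopped at 100 °C for 1 min. C₅₅-PP-GlcNAc was separated by TLC and scanned. IC50 was relative to a no-inhibitor control, mean of triplicates.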

Assay [8] deals with T2, Phospho-N-acetylmuramoyl-pentapeptide-transferase (Bacillus subtilis (strain 168), UniProt Q03521).
T2 sequence (Q03521 whole entry): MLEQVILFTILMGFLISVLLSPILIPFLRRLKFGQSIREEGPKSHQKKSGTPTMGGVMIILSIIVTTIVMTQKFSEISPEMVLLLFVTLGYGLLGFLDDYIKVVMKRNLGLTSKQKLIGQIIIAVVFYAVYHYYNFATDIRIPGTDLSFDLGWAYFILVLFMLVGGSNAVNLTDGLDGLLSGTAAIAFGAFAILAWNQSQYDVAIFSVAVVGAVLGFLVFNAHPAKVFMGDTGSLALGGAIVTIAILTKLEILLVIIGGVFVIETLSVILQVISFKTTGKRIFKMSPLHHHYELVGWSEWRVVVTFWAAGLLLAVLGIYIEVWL
Briefly: Noncompetitive inhibition of Bacillus subtilis MraY using […] as substrate after 30 mins by Lineweaver-Burk plot.

Assay [9] deals with T2, Phospho-N-acetylmuramoyl-pentapeptide-transferase. Briefly: Competitive inhibition of Bacillus subtilis MraY using UDP-MurNAc-pentapeptide as substrate after 30 mins by Lineweaver-Burk plot. Put shortly:
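B. subtilis MraY was assayed at pH 7.5 (100 mM Tris-HCl, 40 mM MgCl₂, 250 mM NaCl, 8.4 mM N-lauroylsarcosine), started by enzyme and run 30 min at 37 °C. Initial rates were taken at 0.25–1.5 mM UDP-MurNAc-[¹⁴C]pentapeptide, fixed 1 mM C₅₅-P, and several inhibitor levels. Lipid I was separated by TLC and scanned. Ki came from Lineweaver–Burk plots assuming a ping-pong Bi Bi mechanism.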

The test system of the next assay is Bacillus subtilis. Briefly: Antibacterial activity against Bacillus subtilis at 64 ug/ml. In kind it is functional, organism-based.

In brackets after ≈: the same amount, converted by molar mass. Activity calls are given as the source filed them. The calls are words filed in the database; no cut-off is given here. Some results are limits rather than exact numbers.

Regarding `CC(C)[C@H](NC(=O)N[C@H](C(=O)N[C@@H](CCCCCCCc1ccc(-c2ccccc2)cc1)C(=O)NCCCN[C@H](C(=O)O)[C@H](O[C@@H]1O[C@H](CN)[C@@H](O)[C@H]1O)[C@H]1O[C@@H](n2ccc(=O)[nH]c2=O)[C@H](O)[C@@H]1O)[C@@H]1CCNC(=N)N1)C(=O)O`, the MIC (as a rule, the lowest concentration found to suppress growth) against Enterococcus faecalis [1] turned out to be 4 µg/mL (≈ 3.6 µM); in the assay with Staphylococcus aureus [2], 4 µg/mL (≈ 3.6 µM); against Enterococcus faecalis [3], 16 µg/mL (≈ 14.4 µM); in the assay with Staphylococcus aureus [4], 4 µg/mL (≈ 3.6 µM); with Enterococcus faecium [5], 4 µg/mL (≈ 3.6 µM); against Enterococcus faecium [6], 8 µg/mL (≈ 7.21 µM). Further, the half-maximal inhibitory concentration (IC50) (as a rule, the midpoint of a concentration-inhibition curve) with HepG2 is greater than 100 µg/mL.

On to `CC(C)C[C@H](NC(=O)[C@@H](NC(=O)N[C@H](C(=O)O)C(C)C)[C@@H]1CCN=C(N)N1)C(=O)NCCCN[C@H](C(=O)O)[C@H](O[C@@H]1O[C@H](CN)[C@@H](O)[C@H]1O)[C@H]1O[C@@H](n2ccc(=O)[nH]c2=O)[C@H](O)[C@@H]1O` [MURAMYCIN D2], for which the IC50 in [7] came out at 1230 µM. For the same compound, the Ki in [8] and in assay [9] was 0.0076 µM throughout.

In the case of `CC(C)C[C@H](NC(=O)[C@@H](NC(=O)N[C@H](C(=O)O)C(C)C)[C@@H]1CCNC(=N)N1)C(=O)NCCCN[C@H](C(=O)O)[C@H](O[C@@H]1O[C@H](CN)[C@@H](O)[C@H]1O)[C@H]1O[C@@H](n2ccc(=O)[nH]c2=O)[C@H](O)[C@@H]1O` [MURAMYCIN D2], the minimal inhibitory concentration (MIC) against Enterococcus faecalis [1], against Staphylococcus aureus [2], in the assay with Enterococcus faecalis [3], against Staphylococcus aureus [4], against Enterococcus faecium [5] and against Enterococcus faecium [6] was greater than 64 µg/mL throughout. In the assay on Bacillus subtilis, the result was inactive.

For the compound `CC(C)C[C@@H](NC(=O)[C@@H](NC(=O)N[C@H](C(=O)O)C(C)C)[C@@H]1CCN=C(N)N1)C(=O)NCCCN[C@H](C(=O)O)[C@H](O[C@@H]1O[C@H](CN)[C@@H](O)[C@H]1O)[C@H]1O[C@@H](n2ccc(=O)[nH]c2=O)[C@H](O)[C@@H]1O`, in assay [7], half-maximal inhibition (IC50) required 1560 µM. For the same compound, the inhibitory constant (Ki) in assay [8] and in [9] was 0.049 µM each time.

In the case of `CCCCCCCCCCCCCCC[C@H](NC(=O)[C@@H](NC(=O)N[C@H](C(=O)O)C(C)C)[C@@H]1CCNC(=N)N1)C(=O)NCCCN[C@H](C(=O)O)[C@H](O[C@@H]1O[C@H](CN)[C@@H](O)[C@H]1O)[C@H]1O[C@@H](n2ccc(=O)[nH]c2=O)[C@H](O)[C@@H]1O`, the MIC against Enterococcus faecalis [1] is 4 µg/mL (≈ 3.74 µM); in the assay on Staphylococcus aureus [2] it was 2 µg/mL (≈ 1.87 µM); against Enterococcus faecalis [3] it was 4 µg/mL (≈ 3.74 µM); in the assay on Staphylococcus aureus [4], 4 µg/mL (≈ 3.74 µM); against Enterococcus faecium [5], 4 µg/mL (≈ 3.74 µM); with Enterococcus faecium [6], 2 µg/mL (≈ 1.87 µM). In [7], the IC50 was determined as 970 µM. For the same compound, the Ki in assay [8] and in [9] was 0.247 µM throughout.

For `CCCCCCOc1ccc(-c2ccc([C@H](NC(=O)[C@@H](NC(=O)N[C@H](C(=O)O)C(C)C)[C@@H]3CCNC(=N)N3)C(=O)NCCCN[C@H](C(=O)O)[C@H](O[C@@H]3O[C@H](CN)[C@@H](O)[C@H]3O)[C@H]3O[C@@H](n4ccc(=O)[nH]c4=O)[C@H](O)[C@@H]3O)cc2)cc1`, the MIC in the assay on Enterococcus faecalis [1] was 8 µg/mL (≈ 7.19 µM); with Staphylococcus aureus [2] it was 4 µg/mL (≈ 3.6 µM); against Enterococcus faecalis [3], 8 µg/mL (≈ 7.19 µM); against Staphylococcus aureus [4], 8 µg/mL (≈ 7.19 µM); against Enterococcus faecium [5], 4 µg/mL (≈ 3.6 µM); against Enterococcus faecium [6], 4 µg/mL (≈ 3.6 µM). The compound also gave a 50% inhibitory concentration (IC50) in the assay on HepG2 greater than 100 µg/mL.

On to `CCCCOc1ccc(-c2ccc(CC[C@H](NC(=O)[C@@H](NC(=O)N[C@H](C(=O)O)C(C)C)[C@@H]3CCNC(=N)N3)C(=O)NCCCN[C@H](C(=O)O)[C@H](O[C@@H]3O[C@H](CN)[C@@H](O)[C@H]3O)[C@H]3O[C@@H](n4ccc(=O)[nH]c4=O)[C@H](O)[C@@H]3O)cc2)cc1`, for which the MIC is 16 µg/mL (≈ 14.4 µM) with Enterococcus faecalis [1]; 16 µg/mL (≈ 14.4 µM) against Staphylococcus aureus [2]; 64 µg/mL (≈ 57.5 µM) in the assay on Enterococcus faecalis [3]; 32 µg/mL (≈ 28.8 µM) with Staphylococcus aureus [4]; 16 µg/mL (≈ 14.4 µM) against Enterococcus faecium [5]; 32 µg/mL (≈ 28.8 µM) with Enterococcus faecium [6]. In addition, in the assay with HepG2, the IC50 was greater than 100 µg/mL.

Consider `CC(C)C[C@@H](NC(=O)[C@@H](NC(=O)N[C@H](C(=O)O)C(C)C)[C@@H]1CCNC(=N)N1)C(=O)NCCCN[C@H](C(=O)O)[C@H](O[C@@H]1O[C@H](CN)[C@@H](O)[C@H]1O)[C@H]1O[C@@H](n2ccc(=O)[nH]c2=O)[C@H](O)[C@@H]1O`, for which the MIC with Enterococcus faecalis [1], against Staphylococcus aureus [2], against Enterococcus faecalis [3], with Staphylococcus aureus [4], in the assay with Enterococcus faecium [5] and in the assay on Enterococcus faecium [6] was greater than 64 µg/mL each time. The outcome in the assay on Bacillus subtilis was inactive.

As for `CCCCCCCCCCCCCCC[C@@H](NC(=O)[C@@H](NC(=O)N[C@H](C(=O)O)C(C)C)[C@@H]1CCNC(=N)N1)C(=O)NCCCN[C@H](C(=O)O)[C@H](O[C@@H]1O[C@H](CN)[C@@H](O)[C@H]1O)[C@H]1O[C@@H](n2ccc(=O)[nH]c2=O)[C@H](O)[C@@H]1O`, the MIC with Enterococcus faecalis [1] was 2 µg/mL (≈ 1.87 µM); in the assay on Staphylococcus aureus [2] it was 2 µg/mL (≈ 1.87 µM); in the assay with Enterococcus faecalis [3], 4 µg/mL (≈ 3.74 µM); against Staphylococcus aureus [4], 4 µg/mL (≈ 3.74 µM); in the assay with Enterococcus faecium [5] it was 0.5 µg/mL (≈ 0.467 µM); in the assay with Enterococcus faecium [6], 0.25 µg/mL (≈ 0.234 µM). The IC50 in the assay with HepG2 was greater than 100 µg/mL; in [7], 1340 µM. Moreover, the Ki in assay [8] and in [9] was 0.698 µM throughout.

The values are drawn from ChEMBL document CHEMBL1933006, “Mechanistic analysis of muraymycin analogues: a guide to the design of MraY inhibitors” (J Med Chem, 2011).
